# Data reported in ChEMBL document CHEMBL1152806, “Discovery of a potent, selective, and orally efficacious pyrimidinooxazinyl bicyclooctaneacetic acid diacylglycerol acyltransferase-1 inhibitor” (J Med Chem, 2009).
# Activity calls are given as the source filed them. The calls are words filed in the database; no cut-off is given here.
# What was measured:
# [1] = Aqueous solubility at pH 7.4; type: physicochemical; conditions: buffer
# [2] = Bioavailability in dog at 1 to 3 mg/kg; type: ADME, organism-based, Canis lupus familiaris; conditions: in vivo
# Rattus norvegicus [3] = test: Reduction of adipose triacylglycerol synthesis in 14 hrs fasted Han-Wistar rat assessed as decrease in ratio of [3H]palmitic acid incorporation into TAG and DAG at 1 mg/kg, po after 1.5 hrs relative to control; type: functional; design: scale not given: the % may be the effect or the level left
# In short: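 Male Han-Wistar rats (~300 g) on chow diet were given compound by oral gavage, suspended in HPMC/Tween. At 1.5 h they were anaesthetised with inactin and a bolus of [3H]-palmitic acid was given via a jugular cannula. Epididymal fat was taken 20 min later, homogenised in duplicate with [14C]-oleic acid internal standard, and lipids separated by HPLC. Result is % reduction of the TAG/DAG label ratio versus vehicle; n = 10.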
# Plasma [4] = test: Fraction unbound in dog plasma by LC-UVMS; type: ADME, cell-free, Canis lupus familiaris
# In short: (§1)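 Equilibrium dialysis in plasma of the relevant species at 37 °C; free and bound drug quantified by LC-UVMS; reported as % free.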
# [5] = Plasma clearance in rat at 1 to 3 mg/kg; type: ADME, organism-based; design: dose 1-3 mg/kg
# Rattus norvegicus [6] = test: Reduction of plasma triacylglycerol excursion in 14 hrs fasted Han-Wistar rat at 0.1 mg/kg, po treated 2 hrs before bolus corn oil administration measured 1.5 hrs post corn oil challenge by oral lipid tolerance test relative to control; type: functional; design: scale not given: the % may be the effect or the level left
# In short: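 Male Han-Wistar rats (~230 g) on chow diet were fasted 14 h and given compound by oral gavage, suspended in HPMC/Tween. A corn oil bolus (5 mL/kg) followed 2 h later. After 1.5 h, blood was drawn from the abdominal vena cava and plasma TAG measured colorimetrically (GPO-PAP). Result is % reduction versus vehicle-treated controls; n = 6.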
# Mus musculus = test: Inhibition of dietary-induced obesity in obese […] mouse model assessed as reduction in body weight at 20 mg/kg, po qd for 3 days relative to start weight; type: functional, organism-based; design: dose 20 mg/kg
# In short: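 Female C57BL/6 mice fed high-calorie cafeteria diet for 15 weeks to about 29 g, randomized into groups of 12. Oral gavage (10 mL/kg) once daily for 3 days, 2 h before the dark phase. Body weight recorded daily before dosing and expressed as percent change from day 0, compared with vehicle-treated diet-matched controls.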
# [7] = Metabolic stability in human alamethicin-activated microsomes assessed as conversion to acyl glucuronide form after 1 hr; type: ADME, Microsome
# Plasma [8] = test: Fraction unbound in rat plasma by LC-UVMS; type: ADME, cell-free; in short: as §1
# [9] = Volume of distribution at steady state in dog at 1 to 3 mg/kg; type: ADME, organism-based, Canis lupus familiaris; design: dose 1-3 mg/kg; conditions: in vivo, read-out: Vdss
# [10] = molecular target: T1, Diacylglycerol O-acyltransferase 1 (Homo sapiens, UniProt O75907); test: Inhibition of human recombinant DGAT1 expressed in Sf9 cells by liquid scintillography
# T1 sequence (O75907 whole entry): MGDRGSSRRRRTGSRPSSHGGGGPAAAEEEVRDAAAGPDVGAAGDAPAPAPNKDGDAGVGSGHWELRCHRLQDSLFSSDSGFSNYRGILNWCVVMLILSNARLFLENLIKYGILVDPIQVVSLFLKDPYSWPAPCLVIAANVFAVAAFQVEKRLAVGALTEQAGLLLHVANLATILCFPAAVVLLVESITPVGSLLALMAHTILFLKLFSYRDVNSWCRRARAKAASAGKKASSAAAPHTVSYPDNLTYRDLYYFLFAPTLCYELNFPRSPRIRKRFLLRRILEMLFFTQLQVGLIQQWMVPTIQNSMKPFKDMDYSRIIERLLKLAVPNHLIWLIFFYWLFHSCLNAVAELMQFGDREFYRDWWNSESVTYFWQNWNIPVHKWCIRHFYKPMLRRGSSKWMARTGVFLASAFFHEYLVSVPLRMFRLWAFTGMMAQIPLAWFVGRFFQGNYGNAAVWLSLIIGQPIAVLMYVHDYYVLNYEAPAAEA
# [11] = Half life in rat at 1 to 3 mg/kg, iv; type: ADME, organism-based; design: dose 1-3 mg/kg, route intravenous; conditions: in vivo
# [12] = Metabolic stability in dog hepatocytes assessed as conversion to acyl glucuronide form after 2 hrs; type: ADME, cell-based, Canis lupus familiaris, Hepatocyte
# Plasma [13] = test: Fraction unbound in human plasma by LC-UVMS; type: ADME, cell-free; in short: as §1
# Hepatocyte = test: Metabolic stability in rat hepatocytes assessed as conversion to acyl glucuronide form after 2 hrs; type: ADME, cell-based
# [14] = Bioavailability in rat at 1 to 3 mg/kg; type: ADME, organism-based; conditions: in vivo
# [15] = Metabolic stability in rat alamethicin-activated microsomes assessed as conversion to acyl glucuronide form after 1 hr; type: ADME, Microsome
# [16] = Metabolic stability in dog alamethicin-activated microsomes assessed as conversion to acyl glucuronide form after 1 hr; type: ADME, Canis lupus familiaris, Microsome
# [17] = Half life in dog at 1 to 3 mg/kg, po; type: ADME, organism-based, Canis lupus familiaris; design: dose 1-3 mg/kg, route oral; conditions: in vivo
# [18] = Plasma clearance in marmosets at 1 to 3 mg/kg; type: ADME, organism-based; design: dose 1-3 mg/kg; conditions: callitrichinae sp.
# CYP2C19 = CYP2C19 (Homo sapiens, UniProt P33261); test: Inhibition of CYP2C19 at 30 uM; type: ADME
# [19] = molecular target: T2, Sterol O-acyltransferase 1 (Homo sapiens, UniProt P35610); test: Inhibition of human ACAT1 by liquid scintillography
# T2 sequence (P35610 whole entry): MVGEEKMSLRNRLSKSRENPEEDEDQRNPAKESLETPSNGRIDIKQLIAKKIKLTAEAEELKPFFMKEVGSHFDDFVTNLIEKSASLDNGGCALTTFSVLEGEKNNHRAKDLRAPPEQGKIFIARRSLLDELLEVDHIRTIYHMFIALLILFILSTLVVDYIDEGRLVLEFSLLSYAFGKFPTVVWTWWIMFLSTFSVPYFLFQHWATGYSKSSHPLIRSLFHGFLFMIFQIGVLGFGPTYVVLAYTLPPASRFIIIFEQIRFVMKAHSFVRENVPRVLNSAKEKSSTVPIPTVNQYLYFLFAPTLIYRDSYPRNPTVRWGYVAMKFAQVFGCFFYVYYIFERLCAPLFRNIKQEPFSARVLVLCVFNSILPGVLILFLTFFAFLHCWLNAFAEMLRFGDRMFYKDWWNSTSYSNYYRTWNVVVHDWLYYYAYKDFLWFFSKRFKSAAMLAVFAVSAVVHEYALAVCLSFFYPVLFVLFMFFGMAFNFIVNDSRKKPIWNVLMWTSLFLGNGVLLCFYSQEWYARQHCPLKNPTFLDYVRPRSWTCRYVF
# [20] = Bioavailability in marmosets at 1 to 3 mg/kg; type: ADME, organism-based; conditions: callitrichinae sp., in vivo
# Chain of CYP2C19 (P33261 whole entry): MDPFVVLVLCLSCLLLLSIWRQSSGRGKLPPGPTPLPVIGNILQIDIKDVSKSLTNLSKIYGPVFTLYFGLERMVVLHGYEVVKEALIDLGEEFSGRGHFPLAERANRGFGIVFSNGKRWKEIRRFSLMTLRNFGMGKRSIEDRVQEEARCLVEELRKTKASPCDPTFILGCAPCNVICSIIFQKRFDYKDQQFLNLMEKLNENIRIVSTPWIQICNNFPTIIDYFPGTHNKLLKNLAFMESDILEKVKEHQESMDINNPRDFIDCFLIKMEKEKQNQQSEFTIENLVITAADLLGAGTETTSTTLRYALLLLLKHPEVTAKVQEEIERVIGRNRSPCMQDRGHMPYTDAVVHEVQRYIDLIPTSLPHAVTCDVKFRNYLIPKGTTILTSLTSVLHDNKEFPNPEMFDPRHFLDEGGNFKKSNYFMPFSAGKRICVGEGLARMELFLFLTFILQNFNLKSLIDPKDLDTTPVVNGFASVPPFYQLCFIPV
structure (smiles),measurement,setting,value
CC1(C)Oc2ncnc(N)c2N=C1c1ccc(C23CCC(CC(=O)O)(CC2)CC3)cc1,solubility,[1],12 µM
same,bioavailability,[2],> 100%
same,Activity,Rattus norvegicus [3],37%
same,Fu,Plasma [4],0.6%
same,clearance,[5],1.5 mL/min/kg
same,Activity,Rattus norvegicus [6],38%
same,Activity,Mus musculus,Active
same,Stability,[7],25%
same,Fu,Plasma [8],0.91%
same,Vd,[9],1 L/kg
same,IC50,[10],15 nM
same,half-life,[11],7 h
same,Stability,[12],38%
same,Fu,Plasma [13],1%
same,Stability,Hepatocyte,18%
same,bioavailability,[14],72%
same,Stability,[15],9%
same,Stability,[16],76%
same,half-life,[17],9.9 h
same,clearance,[18],0.78 mL/min/kg
same,inhibition at 30 µM,CYP2C19,< 25%
same,IC50,[19],5200 nM
same,bioavailability,[20],61%
